Values after ≈ are worked out from the molar mass of the structure shown. Active and inactive are the calls of the source. The calls are words filed in the database; no cut-off is given here.
How the values were obtained:
[1] = Intrinsic clearance in human liver microsomes at 1 uM up to 30 mins by LC-MS/MS analysis; format: ADME; conditions: read-out: CLH
Cytochrome P450 2C9 = Cytochrome P450 2C9 (Homo sapiens, UniProt P11712); experiment: Inhibition of CYP2C9 (unknown origin); format: ADME
How it was run: (§1)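 CYP inhibition IC50 measured on isoforms CYP3A4, CYP2D6, CYP2C9, CYP2C19 and CYP1A2.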

Klebsiella pneumoniae = experiment: Antimicrobial activity against Klebsiella pneumoniae ARC1865 at 100 uM; format: functional, organism-based
How it was run: (§2)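 Nonmycobacterial panel of Candida albicans, Gram-negative and Gram-positive pathogens.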

[2] = Fraction unbound in human plasma at 20 uM after 18 hrs by equilibrium dialysis method; format: ADME, cell-free
[3] = tested on: Mycobacterium tuberculosis; experiment: Antimycobacterial activity against Mycobacterium tuberculosis over expressing PimA after 5 days by standard microdilution method; format: functional; conditions: 120 h
[4] = tested on: Mycobacterium tuberculosis; experiment: Antimycobacterial activity against Mycobacterium tuberculosis over expressing TopA after 5 days by standard microdilution method; format: functional; conditions: 120 h
[5] = Inhibition of Mycobacterium smegmatis DprE1 Y321H mutant using farnesylphosphoryl-beta-D-ribofuranose as substrate assessed as conversion of amplex red to resorufin after 30 mins; set-up: species or system Mycolicibacterium smegmatis
How it was run: (§3)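 Recombinant M. smegmatis DprE1 (thioredoxin-6His fusion), wild type or Y321H, 75 nM. Enzyme was preincubated 30 min in FAD assay mix: 50 mM glycylglycine pH 8.5, 200 mM potassium glutamate, 10 μM FAD, 0.002% Brij-35, 2% DMSO. Reaction was started with 300 μM farnesylphosphoryl-β-D-ribofuranose, 0.01 mg/mL HRP and 50 μM amplex red at 25 °C.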

[6] = Intrinsic clearance in rat cryopreserved hepatocytes assessed per 10^6 cells at 1 uM up to 120 mins by LC-MS/MS analysis; format: ADME, cell-based, Hepatocyte; conditions: read-out: CLH
[7] = Permeability of the compound from basolateral to apical side in human Caco2 cells; format: ADME, cell-based; conditions: Caco-2, read-out: permeability
Haemophilus influenzae [8] = experiment: Antimicrobial activity against Haemophilus influenzae ARC158 at 100 uM; format: functional, organism-based; how it was run: as §2
Haemophilus influenzae [9] = experiment: Antimicrobial activity against Haemophilus influenzae ARC446 at 100 uM; format: functional, organism-based; how it was run: as §2
[10] = Permeability of the compound from apical to basolateral side in human Caco2 cells; format: ADME, cell-based; conditions: Caco-2, read-out: permeability
Mu-type opioid receptor = Mu-type opioid receptor (Homo sapiens, UniProt P35372); experiment: Inhibition of mu opioid receptor (unknown origin)
How it was run: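 Secondary pharmacology panel of binding, enzyme and functional assays covering 24 molecular targets. Activity recorded as a defined Ki/IC50/EC50.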

Escherichia coli [11] = experiment: Antimicrobial activity against Escherichia coli ARC523 at 100 uM; format: functional, organism-based; how it was run: as §2
Streptococcus pneumoniae = experiment: Antimicrobial activity against Streptococcus pneumoniae ARC548 at 100 uM; format: functional, organism-based; how it was run: as §2
[12] = tested on: Mycolicibacterium smegmatis; experiment: Binding affinity to Mycobacterium smegmatis recombinant DprE1 assessed as half life
How it was run: (§4)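 Progress curves (fluorescence vs time) recorded at several inhibitor concentrations with 75 nM Msm DprE1 in the FAD/HRP/Amplex Red coupled assay, pH 8.5, 25 °C. A single-step reversible slow-binding model was fitted globally, with vs and vi fitted per concentration and koff and Kiapp shared. Half-life and residence time were derived from koff.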

Staphylococcus aureus = experiment: Antimicrobial activity against Staphylococcus aureus ARC517 at 100 uM; format: functional, organism-based; how it was run: as §2
Pseudomonas aeruginosa [13] = experiment: Antimicrobial activity against Pseudomonas aeruginosa ARC545 at 100 uM; format: functional, organism-based; how it was run: as §2
[14] = Cytotoxicity against human A549 cells after 72 hrs by resazurin based fluorescence assay; format: cell-based; conditions: read-out: MIC
How it was run: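 Cytotoxicity read as MMIC, the MIC on the A549 cell line.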

[15] = tested on: Mycobacterium tuberculosis; experiment: Antimycobacterial activity against Mycobacterium tuberculosis over expressing DprE1 after 5 days by standard microdilution method; format: functional; conditions: 120 h
Candida albicans = experiment: Antimicrobial activity against Candida albicans ARC527 at 100 uM; format: functional, organism-based; how it was run: as §2
Cytochrome P450 2D6 = Cytochrome P450 2D6 (Homo sapiens, UniProt P10635); experiment: Inhibition of CYP2D6 (unknown origin); format: ADME; how it was run: as §1
[16] = tested on: Mycolicibacterium smegmatis; experiment: Ratio of IC50 for Mycobacterium smegmatis DprE1 Y321H mutant to IC50 for Mycobacterium smegmatis recombinant wild type DprE1; how it was run: as §3
[17] = tested on: Mycolicibacterium smegmatis; experiment: Binding affinity to Mycobacterium smegmatis recombinant DprE1 assessed as residence time; how it was run: as §4
Escherichia coli [18] = experiment: Antimicrobial activity against Escherichia coli ARC524 at 100 uM; format: functional, organism-based; how it was run: as §2
[19] = Inhibition of Mycobacterium smegmatis recombinant DprE1 using farnesylphosphoryl-beta-D-ribofuranose as substrate assessed as conversion of amplex red to resorufin after 30 mins; set-up: species or system Mycolicibacterium smegmatis
How it was run: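 Msm DprE1 (thioredoxin-6His fusion of Msm Rv3790) at 75 nM, preincubated 30 min with 10 μM FAD. Buffer: 50 mM glycylglycine pH 8.5, 200 mM potassium glutamate, 0.002% Brij-35, 2% DMSO, 25 °C. Started with 300 μM farnesylphosphoryl-β-D-ribofuranose, 0.01 mg/mL HRP and 50 μM Amplex Red.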

Cytochrome P450 3A4 = Cytochrome P450 3A4 (Homo sapiens, UniProt P08684); experiment: Inhibition of CYP3A4 (unknown origin); format: ADME; how it was run: as §1
[20] = target: Voltage-gated inwardly rectifying potassium channel KCNH2 (Homo sapiens, UniProt Q12809); experiment: Inhibition of human ERG by medium-throughput electrophysiology
[21] = tested on: Mycolicibacterium smegmatis; experiment: Antimicrobial activity against Mycobacterium smegmatis mc2155 at 100 uM; format: functional, organism-based; conditions: str. MC2 155
[22] = tested on: Mycobacterium tuberculosis; experiment: Antimycobacterial activity against Mycobacterium tuberculosis H37Rv at >MIC after 21 to 28 days; format: functional
[23] = Octanol-water partition coefficient, log D of the compound by shake-flask method; format: physicochemical
Pseudomonas aeruginosa [24] = experiment: Antimicrobial activity against Pseudomonas aeruginosa ARC546 at 100 uM; format: functional, organism-based; how it was run: as §2
[25] = tested on: Mycolicibacterium smegmatis; experiment: Binding affinity to Mycobacterium smegmatis recombinant DprE1 assessed as dissociation constant; how it was run: as §4
[26] = tested on: Mycobacterium tuberculosis; experiment: Antimycobacterial activity against Mycobacterium tuberculosis H37Rv under hypoxic condition after 6 days by resazurin assay; format: functional; conditions: 144 h
[27] = tested on: Mycolicibacterium smegmatis; experiment: Antimicrobial activity against Mycobacterium smegmatis ATCC 607 at 100 uM; format: functional, organism-based
Cytochrome P450 1A2 = target: T1, Cytochrome P450 1A2 (Homo sapiens, UniProt P05177); experiment: Inhibition of CYP1A2 (unknown origin); format: ADME; how it was run: as §1
T1 sequence (P05177 whole entry): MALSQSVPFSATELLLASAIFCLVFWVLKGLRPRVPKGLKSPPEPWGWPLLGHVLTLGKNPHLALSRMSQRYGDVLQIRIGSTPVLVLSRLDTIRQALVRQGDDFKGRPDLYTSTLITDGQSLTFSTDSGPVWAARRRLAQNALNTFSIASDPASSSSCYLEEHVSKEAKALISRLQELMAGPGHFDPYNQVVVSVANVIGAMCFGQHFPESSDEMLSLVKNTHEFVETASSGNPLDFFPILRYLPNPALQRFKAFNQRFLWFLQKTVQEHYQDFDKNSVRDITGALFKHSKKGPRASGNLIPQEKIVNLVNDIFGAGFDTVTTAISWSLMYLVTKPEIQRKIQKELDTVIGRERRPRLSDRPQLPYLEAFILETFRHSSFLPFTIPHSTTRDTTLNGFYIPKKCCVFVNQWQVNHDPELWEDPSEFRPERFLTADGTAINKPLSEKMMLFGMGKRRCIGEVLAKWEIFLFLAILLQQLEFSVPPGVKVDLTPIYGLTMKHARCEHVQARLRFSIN

[28] = tested on: Mycobacterium tuberculosis; experiment: Antimycobacterial activity against Mycobacterium tuberculosis H37Rv after 5 days by standard microdilution method; format: functional; conditions: 120 h
Cytochrome P450 2C19 = Cytochrome P450 2C19 (Homo sapiens, UniProt P33261); experiment: Inhibition of CYP2C19 (unknown origin); format: ADME; how it was run: as §1
[29] = Solubility of the compound in 0.1 M phosphate buffer at pH 7.4 after 24 hrs by UV and MS analysis; format: physicochemical
[30] = tested on: Mycobacterium tuberculosis; experiment: Antimycobacterial activity against Mycobacterium tuberculosis over expressing InhA after 5 days by standard microdilution method; format: functional; conditions: 120 h

Sequence of Mu-type opioid receptor (P35372 whole entry): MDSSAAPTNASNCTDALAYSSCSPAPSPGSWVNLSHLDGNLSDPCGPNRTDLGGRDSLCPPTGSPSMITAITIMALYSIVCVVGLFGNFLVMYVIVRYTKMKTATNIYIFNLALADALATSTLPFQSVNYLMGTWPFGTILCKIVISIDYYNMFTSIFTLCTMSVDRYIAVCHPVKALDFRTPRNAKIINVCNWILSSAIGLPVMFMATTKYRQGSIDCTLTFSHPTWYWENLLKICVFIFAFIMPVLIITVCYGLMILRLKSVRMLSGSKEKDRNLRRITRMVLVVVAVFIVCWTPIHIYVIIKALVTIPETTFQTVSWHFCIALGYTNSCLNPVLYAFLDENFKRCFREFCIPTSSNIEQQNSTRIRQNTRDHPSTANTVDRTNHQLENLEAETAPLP
Sequence of Cytochrome P450 3A4 (P08684 whole entry): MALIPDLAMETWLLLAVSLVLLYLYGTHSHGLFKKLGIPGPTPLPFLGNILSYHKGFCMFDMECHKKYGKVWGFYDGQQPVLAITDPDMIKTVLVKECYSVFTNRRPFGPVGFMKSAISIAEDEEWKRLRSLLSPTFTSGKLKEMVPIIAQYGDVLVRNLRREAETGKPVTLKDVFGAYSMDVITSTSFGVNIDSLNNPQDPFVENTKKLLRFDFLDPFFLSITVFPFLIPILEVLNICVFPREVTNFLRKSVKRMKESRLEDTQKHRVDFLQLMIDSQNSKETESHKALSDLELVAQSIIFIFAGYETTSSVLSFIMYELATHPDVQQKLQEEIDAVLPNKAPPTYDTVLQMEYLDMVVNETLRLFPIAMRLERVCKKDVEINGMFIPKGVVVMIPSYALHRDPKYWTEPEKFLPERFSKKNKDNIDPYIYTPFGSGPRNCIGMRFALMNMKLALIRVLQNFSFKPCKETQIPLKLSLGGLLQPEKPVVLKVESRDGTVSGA
Sequence of Cytochrome P450 2D6 (P10635 whole entry): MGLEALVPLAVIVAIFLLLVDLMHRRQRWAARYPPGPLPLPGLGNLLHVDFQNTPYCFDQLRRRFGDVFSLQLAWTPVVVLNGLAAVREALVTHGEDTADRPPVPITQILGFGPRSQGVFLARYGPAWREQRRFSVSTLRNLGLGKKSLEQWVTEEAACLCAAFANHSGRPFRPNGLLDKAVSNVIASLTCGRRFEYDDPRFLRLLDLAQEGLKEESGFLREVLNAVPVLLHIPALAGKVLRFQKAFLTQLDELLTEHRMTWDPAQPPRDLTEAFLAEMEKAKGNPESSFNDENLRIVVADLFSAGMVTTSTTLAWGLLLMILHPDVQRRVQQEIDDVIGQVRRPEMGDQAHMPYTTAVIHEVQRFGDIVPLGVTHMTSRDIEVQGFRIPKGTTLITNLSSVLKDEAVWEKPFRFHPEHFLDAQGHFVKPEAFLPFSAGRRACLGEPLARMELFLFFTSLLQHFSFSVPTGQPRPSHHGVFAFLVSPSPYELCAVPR
Sequence of Voltage-gated inwardly rectifying potassium channel KCNH2 (Q12809 whole entry): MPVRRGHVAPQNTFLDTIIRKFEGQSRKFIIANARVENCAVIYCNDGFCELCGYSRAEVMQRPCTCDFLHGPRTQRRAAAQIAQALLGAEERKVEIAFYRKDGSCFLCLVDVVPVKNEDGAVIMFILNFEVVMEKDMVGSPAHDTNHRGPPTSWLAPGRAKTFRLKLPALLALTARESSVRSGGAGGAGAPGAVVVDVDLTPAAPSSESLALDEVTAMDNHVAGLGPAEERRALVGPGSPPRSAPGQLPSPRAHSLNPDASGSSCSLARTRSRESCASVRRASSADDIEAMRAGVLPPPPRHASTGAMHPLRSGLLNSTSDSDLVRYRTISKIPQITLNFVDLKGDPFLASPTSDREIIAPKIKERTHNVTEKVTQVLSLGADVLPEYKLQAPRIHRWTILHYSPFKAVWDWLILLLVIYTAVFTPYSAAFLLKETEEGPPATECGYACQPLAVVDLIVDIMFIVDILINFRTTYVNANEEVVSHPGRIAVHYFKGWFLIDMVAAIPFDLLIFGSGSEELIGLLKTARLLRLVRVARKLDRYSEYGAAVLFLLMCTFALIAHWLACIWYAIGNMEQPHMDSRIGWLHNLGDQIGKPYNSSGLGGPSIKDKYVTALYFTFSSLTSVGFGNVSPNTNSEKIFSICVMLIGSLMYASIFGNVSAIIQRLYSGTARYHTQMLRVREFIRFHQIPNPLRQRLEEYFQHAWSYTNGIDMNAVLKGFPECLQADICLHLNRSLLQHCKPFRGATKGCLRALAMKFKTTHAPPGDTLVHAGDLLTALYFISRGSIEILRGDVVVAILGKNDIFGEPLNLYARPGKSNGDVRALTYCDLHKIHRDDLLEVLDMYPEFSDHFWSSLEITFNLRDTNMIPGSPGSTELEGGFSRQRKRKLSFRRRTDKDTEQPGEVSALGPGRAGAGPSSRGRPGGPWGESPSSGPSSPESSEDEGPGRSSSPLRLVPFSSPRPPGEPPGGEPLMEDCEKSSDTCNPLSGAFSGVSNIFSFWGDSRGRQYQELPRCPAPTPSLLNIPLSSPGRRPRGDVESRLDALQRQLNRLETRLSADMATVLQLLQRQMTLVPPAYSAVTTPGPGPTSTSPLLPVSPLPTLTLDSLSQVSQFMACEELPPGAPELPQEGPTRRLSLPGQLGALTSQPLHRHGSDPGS
Sequence of Cytochrome P450 2C9 (P11712 whole entry, canonical isoform): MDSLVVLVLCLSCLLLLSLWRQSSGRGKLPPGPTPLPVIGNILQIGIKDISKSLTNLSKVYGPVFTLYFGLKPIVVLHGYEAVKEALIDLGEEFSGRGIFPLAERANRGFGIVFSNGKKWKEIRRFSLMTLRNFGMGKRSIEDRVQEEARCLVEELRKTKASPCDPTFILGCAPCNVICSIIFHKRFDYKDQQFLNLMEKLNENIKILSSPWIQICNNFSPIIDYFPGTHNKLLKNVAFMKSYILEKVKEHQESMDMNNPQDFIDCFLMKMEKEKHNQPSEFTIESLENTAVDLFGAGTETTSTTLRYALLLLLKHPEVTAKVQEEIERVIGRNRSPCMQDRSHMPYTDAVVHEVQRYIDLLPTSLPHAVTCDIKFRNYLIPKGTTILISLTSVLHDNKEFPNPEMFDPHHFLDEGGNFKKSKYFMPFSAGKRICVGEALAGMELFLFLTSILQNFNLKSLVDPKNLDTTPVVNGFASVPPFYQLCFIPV
Sequence of Cytochrome P450 2C19 (P33261 whole entry): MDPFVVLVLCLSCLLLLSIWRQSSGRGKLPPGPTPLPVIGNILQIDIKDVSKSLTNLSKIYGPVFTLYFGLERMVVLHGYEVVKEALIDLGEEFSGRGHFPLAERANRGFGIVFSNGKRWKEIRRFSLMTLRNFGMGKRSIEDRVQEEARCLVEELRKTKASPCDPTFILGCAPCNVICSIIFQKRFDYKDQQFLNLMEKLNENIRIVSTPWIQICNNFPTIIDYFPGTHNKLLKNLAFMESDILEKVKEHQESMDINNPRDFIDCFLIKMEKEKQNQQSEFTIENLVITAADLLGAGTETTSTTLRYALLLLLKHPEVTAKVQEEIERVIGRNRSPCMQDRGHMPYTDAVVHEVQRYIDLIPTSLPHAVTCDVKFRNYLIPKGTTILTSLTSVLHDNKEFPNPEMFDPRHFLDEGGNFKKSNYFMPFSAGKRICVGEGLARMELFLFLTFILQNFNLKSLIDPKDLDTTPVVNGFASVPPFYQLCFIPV

Cn1ncc(C(=O)N2CCC(Nc3cc(=O)[nH]c4ccccc34)CC2)c1Cl
microsomal CLint at 1 µM [1]: < 4 µL/min/mg
INH (Cytochrome P450 2C9): > 30 µM
Activity (Klebsiella pneumoniae): inactive
fraction unbound at 18 h, 20 µM [2]: 0.3
MIC [3]: 3.1 µM (≈ 1.2 µg/mL)
MIC [4]: 3.1 µM (≈ 1.2 µg/mL)
IC50 [5]: > 10 µM
hepatocyte CLint at 1 µM [6]: 1.5 µL/min/1e6 cells
Papp B→A [7]: 14 ×10⁻⁶ cm/s
Activity (Haemophilus influenzae [8]): inactive
Activity (Haemophilus influenzae [9]): inactive
Papp A→B [10]: 0.5 ×10⁻⁶ cm/s
IC50 (Mu-type opioid receptor): 21.9 µM
Activity (Escherichia coli [11]): inactive
Activity (Streptococcus pneumoniae): inactive
T1/2 [12]: 1.2 h
Activity (Staphylococcus aureus): inactive
Activity (Pseudomonas aeruginosa [13]): inactive
MCC at 72 h [14]: > 200 µM
MIC [15]: > 100 µM
Activity (Candida albicans): inactive
INH (Cytochrome P450 2D6): > 30 µM
fold change (FC) [16]: > 63
TIME [17]: 1.73 h
Activity (Escherichia coli [18]): inactive
IC50 [19]: 150 nM
INH (Cytochrome P450 3A4): > 30 µM
IC50 [20]: > 100 µM
Activity [21]: inactive
MBC [22]: 6.3 µM (≈ 2.43 µg/mL)
logD [23]: 1.6
Activity (Pseudomonas aeruginosa [24]): inactive
Kdiss [25]: 0.00016 s⁻¹
IC80 [26]: > 100 µM
Activity [27]: inactive
INH (Cytochrome P450 1A2): > 30 µM
MIC [28]: 6.25 µM (≈ 2.41 µg/mL)
INH (Cytochrome P450 2C19): > 30 µM
solubility at 24 h [29]: 255 µM (≈ 98.4 µg/mL)
MIC [30]: 6.3 µM (≈ 2.43 µg/mL)

— ChEMBL document CHEMBL3286182, “4-aminoquinolone piperidine amides: noncovalent inhibitors of DprE1 with long residence time and potent antimycobacterial activity” (J Med Chem, 2014)
